Data on one compound can be found in ChEMBL document CHEMBL1833861 (J Med Chem, 2011).

Active and inactive are the calls of the source. The rule behind the calls is not given here.

The subject of assay [1] is Mus musculus. Put plainly: Antidepressant activity in BALB/cJ mouse assessed as decrease in immobility time at 1 mg/kg, ip after 30 mins by forced swim test. The class given is functional, organism-based. Details: dose 1 mg/kg. The gist of the method: (§1)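 Male BALB/cJ mice, 8–10 weeks old; compound in injectable water given ip at 10 mL/kg. Sertraline (10 or 20 mg/kg) served as positive control. 30 min post-dose, each mouse placed in a glass cylinder with 12 cm of 23 ± 1 °C water; immobility (floating) timed over a 6 min trial. n = 10/group; ANOVA with post hoc test.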

Assay [2] concerns Mus musculus. The assay is described as follows: Antidepressant activity in BALB/cJ mouse assessed as decrease in immobility time at 3 mg/kg, ip after 30 mins by forced swim test. It is filed as functional, organism-based. Details: dose 3 mg/kg. In a few lines: as §1
For assay [3], the system named is Mus musculus. Put plainly: Ex vivo receptor occupancy at beta2 nAChR in BALB/cJ mouse brain at 3 mg/kg, ip after 30 mins. The class given is functional. Particulars: route intraperitoneal. In a few lines: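 Male BALB/cJ mice, 8–10 weeks old, dosed IP at 3 mg/kg (water vehicle, 10 mL/kg); vehicle controls received water. Brains collected 30 min after dosing, matching the forced-swim timing. β2* nAChR occupancy measured ex vivo in thalamus.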

Assay [4] has as its system Mus musculus. The assay is described as follows: Antidepressant activity in BALB/cJ mouse assessed as decrease in immobility time at 10 mg/kg, po after 30 mins by forced swim test. It is filed as functional, organism-based. Details: dose 10 mg/kg. The gist of the method:
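Male BALB/cJ mice, 8–10 weeks old, dosed by oral gavage with compound in injectable water (10 mL/kg). Sertraline served as positive control. Forced swim begins 30 min after dosing, in a cylinder with 12 cm of 23 ± 1 °C water; total immobility recorded over 6 min. ANOVA followed by Newman-Keuls post hoc test.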

Regarding `Cl.OCCc1cc(-c2cncc(OC[C@@H]3CCN3)c2)on1`, the result in assay [1], in assay [2] and in assay [4] was Active. In assay [3], this compound registered an Activity of 60%.
